Data published in ChEMBL document CHEMBL1135647, “New pyridobenzodiazepine derivatives: modifications of the basic side chain differentially modulate binding to dopamine (D(4.2), D(2L)) and serotonin (5-HT(2A)) receptors” (J Med Chem, 2002).
pKi: −log10 of the molar value.

Legend:
[1] = molecular target: T1, 5-hydroxytryptamine receptor 2A (Rattus norvegicus, UniProt P14842); assay: In vitro binding affinity at 5-hydroxytryptamine 2A receptor in rat cortical membrane; assay type: cell membranes
T1 sequence (P14842 whole entry): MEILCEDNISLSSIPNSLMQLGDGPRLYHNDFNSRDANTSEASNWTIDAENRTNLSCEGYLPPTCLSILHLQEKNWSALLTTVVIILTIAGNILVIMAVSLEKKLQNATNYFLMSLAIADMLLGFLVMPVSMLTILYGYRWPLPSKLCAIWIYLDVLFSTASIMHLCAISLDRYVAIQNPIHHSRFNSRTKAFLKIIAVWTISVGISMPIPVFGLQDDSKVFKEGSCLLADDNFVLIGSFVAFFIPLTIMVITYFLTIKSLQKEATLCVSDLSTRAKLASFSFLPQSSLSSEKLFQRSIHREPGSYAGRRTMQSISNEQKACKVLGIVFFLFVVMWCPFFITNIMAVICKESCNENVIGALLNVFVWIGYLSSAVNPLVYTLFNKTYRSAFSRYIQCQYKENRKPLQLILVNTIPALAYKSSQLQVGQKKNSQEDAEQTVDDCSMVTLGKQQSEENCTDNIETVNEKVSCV
How it was run: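 Frontal cortex membranes from female Wistar rats, stored at -80 °C. Incubated 30 min at 37 °C with 1 nM [3H]ketanserin; nonspecific binding with 10 µM methysergide; protein 2 mg/mL final. Filtered on PEI-presoaked GF/C and counted by scintillation. Nine concentrations in triplicate per curve, at least duplicate curves after a 10-6/10^-7 M prescreen. Ki by Cheng-Prusoff.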

D(4) dopamine receptor [2] = molecular target: T2, D(4) dopamine receptor (Homo sapiens, UniProt P21917); assay: (§1) In vitro binding affinity at human cloned Dopamine receptor D4 expressed in Sf9 cell membranes
T2 sequence (P21917 whole entry): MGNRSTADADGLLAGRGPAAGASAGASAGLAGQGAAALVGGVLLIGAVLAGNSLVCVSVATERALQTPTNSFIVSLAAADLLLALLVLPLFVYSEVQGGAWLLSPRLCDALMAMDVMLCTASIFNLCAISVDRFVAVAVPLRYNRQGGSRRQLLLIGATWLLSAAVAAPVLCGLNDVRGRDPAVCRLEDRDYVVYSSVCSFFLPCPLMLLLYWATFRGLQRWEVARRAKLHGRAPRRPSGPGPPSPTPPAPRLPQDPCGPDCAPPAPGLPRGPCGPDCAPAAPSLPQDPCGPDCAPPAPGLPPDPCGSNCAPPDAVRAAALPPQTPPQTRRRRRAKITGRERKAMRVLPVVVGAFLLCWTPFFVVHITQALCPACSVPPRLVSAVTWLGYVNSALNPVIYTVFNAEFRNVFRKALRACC

Mus musculus [3] = assay: Percentage of total immobility time after an intraperitoneal dose of 30 (mg/kg) in porsolt's test; assay type: functional
Mus musculus [4] = assay: Percentage of total immobility time after an intraperitoneal dose of 7.5 (mg/kg) in porsolt's test; assay type: functional
Mus musculus [5] = assay: Percentage of total immobility time after an intraperitoneal dose of 15 (mg/kg) in porsolt's test
[6] = molecular target: T3, Adrenergic receptor alpha-1 (Rattus norvegicus, UniProt P15823+P23944+P43140); assay: In vitro binding affinity at Alpha-1 adrenergic receptor in rat cortical tissues
T3 sequence (P15823 whole entry): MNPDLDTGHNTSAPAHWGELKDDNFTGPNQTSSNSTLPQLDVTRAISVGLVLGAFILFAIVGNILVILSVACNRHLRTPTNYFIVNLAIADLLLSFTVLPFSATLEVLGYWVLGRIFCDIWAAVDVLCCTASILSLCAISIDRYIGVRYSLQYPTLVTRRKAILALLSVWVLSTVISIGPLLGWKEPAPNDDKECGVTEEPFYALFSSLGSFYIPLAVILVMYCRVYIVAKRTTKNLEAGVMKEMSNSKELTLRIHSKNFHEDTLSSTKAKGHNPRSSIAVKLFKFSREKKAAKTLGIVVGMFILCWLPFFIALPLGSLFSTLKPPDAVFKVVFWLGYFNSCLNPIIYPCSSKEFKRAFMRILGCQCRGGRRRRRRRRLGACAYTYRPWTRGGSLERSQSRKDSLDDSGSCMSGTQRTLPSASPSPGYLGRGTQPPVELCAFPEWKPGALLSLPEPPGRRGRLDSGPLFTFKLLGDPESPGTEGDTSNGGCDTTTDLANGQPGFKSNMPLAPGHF
T3 sequence (P23944 whole entry): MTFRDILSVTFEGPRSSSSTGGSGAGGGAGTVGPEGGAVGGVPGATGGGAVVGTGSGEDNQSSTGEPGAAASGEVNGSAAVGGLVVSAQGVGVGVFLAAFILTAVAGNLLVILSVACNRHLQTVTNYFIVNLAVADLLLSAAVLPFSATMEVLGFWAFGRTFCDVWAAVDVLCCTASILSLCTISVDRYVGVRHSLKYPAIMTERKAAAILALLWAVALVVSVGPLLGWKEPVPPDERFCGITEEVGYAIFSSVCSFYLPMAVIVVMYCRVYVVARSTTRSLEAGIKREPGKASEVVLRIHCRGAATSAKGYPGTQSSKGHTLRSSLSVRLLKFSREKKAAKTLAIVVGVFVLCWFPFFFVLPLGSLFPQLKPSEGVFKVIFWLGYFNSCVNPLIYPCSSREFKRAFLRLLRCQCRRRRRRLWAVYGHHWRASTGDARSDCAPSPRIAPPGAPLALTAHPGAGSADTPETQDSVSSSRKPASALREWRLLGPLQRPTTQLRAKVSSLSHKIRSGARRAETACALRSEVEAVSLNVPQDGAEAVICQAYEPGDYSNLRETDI
T3 sequence (P43140 whole entry): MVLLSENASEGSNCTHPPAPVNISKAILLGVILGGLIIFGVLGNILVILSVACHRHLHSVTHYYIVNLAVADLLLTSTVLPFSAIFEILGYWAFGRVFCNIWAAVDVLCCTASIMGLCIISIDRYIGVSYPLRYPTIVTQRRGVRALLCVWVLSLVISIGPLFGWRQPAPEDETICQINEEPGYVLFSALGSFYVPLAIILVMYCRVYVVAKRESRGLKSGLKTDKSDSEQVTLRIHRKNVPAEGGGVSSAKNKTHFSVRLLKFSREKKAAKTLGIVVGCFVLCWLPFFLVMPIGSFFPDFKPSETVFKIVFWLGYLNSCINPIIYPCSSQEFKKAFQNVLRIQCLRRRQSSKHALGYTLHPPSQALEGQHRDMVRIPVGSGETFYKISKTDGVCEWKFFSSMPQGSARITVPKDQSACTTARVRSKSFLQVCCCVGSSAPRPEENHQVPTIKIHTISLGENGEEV

Rattus norvegicus [7] = assay: Compound was evaluated in paw test for the hindlimb retraction at effective dose of 5 (mg/kg); assay type: functional
Rattus norvegicus [8] = assay: Compound was evaluated in paw test for the forelimb retraction in rat at effective dose of 20 (mg/kg); assay type: functional
Mus musculus [9] = assay: Percentage of total immobility time after an intraperitoneal dose of 16 (mg/kg) in porsolt's test; assay type: functional
How it was run: (§2)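 Forced swimming (Porsolt) test in mice, with the compound given i.p. Immobility time was expressed as a percentage of the total immobility time of vehicle-treated animals. Significance was assessed against saline by Mann-Whitney U test, or against vehicle by analysis of variance with post hoc tests.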

Mus musculus [10] = assay: Percentage of total immobility time after an intraperitoneal dose of 8 (mg/kg) in porsolt's test; assay type: functional; how it was run: as §2
Mus musculus [11] = assay: Percentage of total immobility time after an intraperitoneal dose of 4 (mg/kg) in porsolt's test; assay type: functional; how it was run: as §2
Rattus norvegicus [12] = assay: Compound was evaluated in paw test for the forelimb retraction at effective dose of 20 (mg/kg); assay type: functional
[13] = molecular target: T1, 5-hydroxytryptamine receptor 2A; assay: In vitro binding affinity at serotonin 5-hydroxytryptamine 2A receptor in rat cortical membrane; assay type: cell membranes
D(4) dopamine receptor [14] = molecular target: T2, D(4) dopamine receptor; assay: as §1; remark: listed apart in the source
How it was run: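 Sf9 membranes expressing human cloned D4.2, in 50 mM Tris-HCl pH 7.4 with 5 mM MgCl2, 5 mM EDTA, 5 mM KCl and 1.5 mM CaCl2. […] Filtration on GF/C. Six to nine concentrations in duplicate. Ki by Cheng-Prusoff.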

Mus musculus [15] = assay: Percentage of total immobility time after an intraperitoneal dose of 8 (mg/kg) in porsolt's test in mice; assay type: functional
Mus musculus [16] = assay: Percentage of total immobility time after an intraperitoneal dose of 16 (mg/kg) in porsolt's test in mice; assay type: functional
Rattus norvegicus [17] = species on record: Rattus norvegicus; assay: Compound was evaluated in paw test for the hindlimb retraction in rat
Mus musculus [18] = assay: Percentage of total immobility time after an intraperitoneal dose of 4 (mg/kg) in porsolt's test in mice; assay type: functional

Row | SMILES | pKi [1] | pKi (D(4) dopamine receptor [2]) | Ki [6] [nM] | further results
1 | Cc1ccc2c(c1)C(N1CCN(C3CCCCC3)CC1)=Nc1cccnc1N2 | 7.48 | 7.08 |  | 
2 | CN(C)CCCN1c2ccccc2CCc2ccccc21 [IMIPRAMINE] |  |  |  | Immobility (Mus musculus [3]): 70%; Immobility (Mus musculus [4]): 98%; Immobility (Mus musculus [5]): 45%
3 | FC(F)(F)c1cccc(N2CCN(C3=Nc4cccnc4Nc4ccc(Cl)cc43)CC2)c1 | < 6.00 | < 6.00 | > 1000 | 
4 | Cc1ccc2c(c1)C(NCCN(C)C)=Nc1cccnc1N2 | 6.82 | < 6.00 | > 1000 | 
5 | Clc1ccc2c(c1)C(NCCN1CCCCC1)=Nc1cccnc1N2 | 6.45 | < 6.00 | 63 | 
6 | Cc1ccc2c(c1)C(N1CCN(c3cccc(C(F)(F)F)c3)CC1)=Nc1cccnc1N2 | < 6.00 | < 6.00 | > 1000 | 
7 | CN1CCN(C2=Nc3cc(Cl)ccc3Nc3ccccc32)CC1 [CLOZAPINE] |  |  |  | Retraction time (Rattus norvegicus [7]): 30 s; Retraction time (Rattus norvegicus [8]): 1.1 s; Immobility (Mus musculus [9]): 139%; Immobility (Mus musculus [10]): 103%; Immobility (Mus musculus [11]): 95%
8 | Cc1ccc2c(c1)C(NCCCN(C)C)=Nc1cccnc1N2 | < 6.00 | < 6.00 | > 1000 | 
9 | Cc1ccc2c(c1)C(NCCC1CCCN1C)=Nc1cccnc1N2 (stereo not given) | < 6.00 | < 6.00 |  | 
10 | Clc1ccc2c(c1)C(N1CCN(c3ccccc3)CC1)=Nc1cccnc1N2 | < 6.00 | < 6.00 | > 1000 | 
11 | O=C(CCCN1CCC(O)(c2ccc(Cl)cc2)CC1)c1ccc(F)cc1 [HALOPERIDOL] |  |  |  | Retraction time (Rattus norvegicus [7]): 30 s; Retraction time (Rattus norvegicus [12]): 22.5 s
12 | Cc1ccc2c(c1)C(NC1CCN(Cc3ccccc3)CC1)=Nc1cccnc1N2 | 7.32 | 7.34 | 100 | 
13 | Cc1ccc2c(c1)C(NC1CCN(C)CC1)=Nc1cccnc1N2 | 6.88 | 6.29 | 18 | 
14 | CN1CCN(C2=Nc3cccnc3Nc3ccc(Cl)cc32)CC1 |  | 7.62 | 79 | pKi [13]: 7.46
15 | Cc1ccc2c(c1)C(N1CCN(c3ccccc3)CC1)=Nc1cccnc1N2 | < 6.00 |  | > 1000 | pKi (D(4) dopamine receptor [14]): < 6.00
16 | Cc1ccc2c(c1)C(N1CCN(C)CC1)=Nc1cccnc1N2 |  | 7.44 | 108 | pKi [13]: 7.43
17 | Clc1ccc2c(c1)C(NCCc1ccccn1)=Nc1cccnc1N2 |  | < 6.00 | > 1000 | 
18 | Clc1ccc2c(c1)C(NC1CCN(Cc3ccccc3)CC1)=Nc1cccnc1N2 | 7.09 | 7.05 | 163 | 

Row | SMILES | pKi [1] | pKi (D(4) dopamine receptor [2]) | Ki [6] [nM] | further results
19 | Cc1ccc2c(c1)C(N1CCCN(C)CC1)=Nc1cccnc1N2 | 6.52 | 6.45 |  | 
20 | Clc1ccc2c(c1)C(N1CCN(C3CCCCC3)CC1)=Nc1cccnc1N2 | 7.47 | 7.32 |  | 
21 | Clc1cccc(N2CCN(C3=Nc4cccnc4Nc4ccc(Cl)cc43)CC2)c1 | < 6.00 | < 6.00 |  | 
22 | CN(C)CCCNC1=Nc2cccnc2Nc2ccc(Cl)cc21 |  | < 6.00 | > 1000 | 
23 | Clc1ccc2c(c1)C(NCCN1CCOCC1)=Nc1cccnc1N2 |  | < 6.00 | > 1000 | 
24 | Cc1ccc2c(c1)C(NCCN1CCOCC1)=Nc1cccnc1N2 | < 6.00 | < 6.00 |  | 
25 | Cc1ccc2c(c1)C(N1CCN(CCc3ccccc3)CC1)=Nc1cccnc1N2 | 7.44 | 7.43 | 172 | 
26 | Clc1ccc2c(c1)C(N1CCN(Cc3ccccc3)CC1)=Nc1cccnc1N2 | < 6.00 | 6.96 | > 1000 | 
27 | CN1CCCN(C2=Nc3cccnc3Nc3ccc(Cl)cc32)CC1 |  | 6.79 | > 1000 | pKi [13]: 6.79
28 | Clc1ccc2c(c1)C(NC1CC3CCC(C1)N3Cc1ccccc1)=Nc1cccnc1N2 (stereo not given) | 7.44 |  |  | 
29 | CN1CCC(NC2=Nc3cccnc3Nc3ccc(Cl)cc32)CC1 | 6.91 | 6.41 |  | 
30 | Cc1ccc2c(c1)C(N1CCN(c3cccc(Cl)c3)CC1)=Nc1cccnc1N2 | < 6.00 | < 6.00 | > 1000 | 
31 | Cc1ccc2c(c1)C(N1CCN(Cc3ccccc3)CC1)=Nc1cccnc1N2 | < 6.00 | 6.74 | > 1000 | 
32 | Cc1ccc2c(c1)C(NCCc1ccccn1)=Nc1cccnc1N2 |  | < 6.00 |  | 
33 | Clc1ccc2c(c1)C(NCCN1CCCC1)=Nc1cccnc1N2 | 6.60 | 6.47 |  | 
34 | Cc1ccc2c(c1)C(NC1CC3CCC(C1)N3Cc1ccccc1)=Nc1cccnc1N2 (stereo not given) | 7.47 | 6.88 |  | 
35 | Clc1ccc2c(c1)C(N1CCN(CCc3ccccc3)CC1)=Nc1cccnc1N2 | 6.99 | 7.40 | 367 | Retraction time (Rattus norvegicus [8]): 1 s; Immobility (Mus musculus [15]): 36%; Immobility (Mus musculus [16]): 49%; Retraction time (Rattus norvegicus [17]): 2.5 s; Immobility (Mus musculus [18]): 52%
